Screens from PubChem BioAssay.
VLA-4 inh = inhibition in human VLA-4 binding assay, primary screen, VLA-4 allosteric modulator project, MLPCN library, flow cytometry, VLA-4 expressing cells | Integrin alpha-4 (Homo sapiens), P13612 | ligand binding flow cytometry | inhibition, % (about 7 µM as worked out from the volumes in the protocol) | hit rate 0.2% among 330,000; in the data active = inhibition above about 50%
NR2E3 ag-1 = NR2E3 agonists in two-hybrid cells, primary screen, cell-based, luminescence, CHO-S, Gal4-NCOR/VP16-NR2E3; inhibition of corepressor binding, % at 3.98 µM; hit rate 0.35% among 360,000; luciferase; AID 602229, 2012; Photoreceptor-specific nuclear receptor (Homo sapiens), Q9Y5X4;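 active = inhibition above the mean of all tested compounds plus 3 SD, cut at about 70% in these data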;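 note: 0% = DMSO with NR2E3 transfected cells and 100% = cells lacking NR2E3 construct; higher means lower luciferase signal from less NR2E3 corepressor binding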
Target sequence (Q9Y5X4 whole entry, looked up, the tested form may be a part): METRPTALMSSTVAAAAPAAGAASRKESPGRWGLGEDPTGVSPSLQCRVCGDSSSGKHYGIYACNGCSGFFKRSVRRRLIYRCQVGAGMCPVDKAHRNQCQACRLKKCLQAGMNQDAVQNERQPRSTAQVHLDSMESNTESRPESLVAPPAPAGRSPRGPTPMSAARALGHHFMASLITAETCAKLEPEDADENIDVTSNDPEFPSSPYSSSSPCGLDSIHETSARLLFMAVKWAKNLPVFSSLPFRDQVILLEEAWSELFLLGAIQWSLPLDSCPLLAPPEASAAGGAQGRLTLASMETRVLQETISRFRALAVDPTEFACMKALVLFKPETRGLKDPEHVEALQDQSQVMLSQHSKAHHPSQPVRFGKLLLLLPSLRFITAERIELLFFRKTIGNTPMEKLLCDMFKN
PG9 Ab binder = binders of HIV-1 gp120 antibody PG9, primary screen, biochemical, TR-FRET | TR-FRET gp120-PG9 antibody binding | HIV-1 gp120 / PG9 antibody interaction | inhibition, % at 6.7 µM | AID 624416, 2012 | hit rate 0.43% among 360,000; in the data active = inhibition above about 8.5%
Rev-erbA mod = modulators of Rev-erb alpha DNA binding, primary screen, biochemical, FITC-DNA, fluorescence polarization, uHTS; Nuclear receptor subfamily 1 group D member 1 (Homo sapiens), P20393; Rev-erbα–FITC-DNA binding, 90 min; activity, % at 10 µM; hit rate 0.79% among 370,000;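 active = activity above about 14%, limit read from the data; passing the limit was not always enough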;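 note: 0% = DMSO wells with 35 nM protein and 100% = DMSO wells with 750 nM protein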
NR2E3 ag-2 = inhibitors of NR2E3-RetCOR corepressor binding, primary screen, NR2E3 agonist project, biochemical, TR-FRET, GST-NR2E3, biotin-RetCOR; Photoreceptor-specific nuclear receptor (Homo sapiens), Q9Y5X4; 1536-well; inhibition of corepressor binding, % at 4.78 µM; hit rate 0.12% among 320,000; AID 2300, 2010;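 active = percent inhibition above the cutoff of mean plus 3 SD of all tested compounds, set per screening campaign, cut at about 20% in these data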;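 note: 0% = DMSO wells and 100% = biotin wells as full block of FRET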
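Test system – NR2E3–RetCOR corepressor complex · Quantity – NR2E3 fusion 1.35 nM · Buffer or medium – Tris pH 7.5 · Incubation – Compound–protein incubation for 5 h at 4 °C · Technique – TR-FRET, Eu(K)-anti-GST donor, streptavidin-D2 acceptor, ex 340, em 617/671 nm · Evaluation – percent inhibition of 671/617 nm emission ratio versus biotin and DMSO controls · Plate – 1536-well format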
NR1D1 mod conf = modulators of Rev-erb alpha DNA binding, confirmation, biochemical, FITC-DNA, fluorescence polarization, single point; 90 min; activation, % at 25 µM; shares compounds with Rev-erbA mod; hit rate 61% among 3,000;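 active = activation at or above a set limit, or at least 3 SD above the negative control mean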;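 note: 0% = 35 nM protein with DMSO and 100% = 750 nM protein high control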
RORg counter = modulation of RORgamma DNA binding, dose response, counter-screen for Rev-erb alpha modulator project, biochemical, fluorescence polarization, FITC-DNA. hit rate 8% among 910. IC50, µM. purified RORgamma protein-FITC-DNA binding. shares compounds with Rev-erbA mod;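 active = Compounds whose fitted half-maximal concentration for disrupting protein-DNA binding is below 10 micromolar; the record names Rev-erb in its text, so the target is in doubt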
Starred values were filed as active, the others as inactive; / = not tested or not shown; ! = a repeat was not active. Sampled rows, rich in hits. Any-hit rate of the full collection: about 1.6%.

SMILES	VLA-4 inh	NR2E3 ag-1	PG9 Ab binder	Rev-erbA mod	NR2E3 ag-2	NR1D1 mod conf	others
COc1ccc(-c2ccc3oc(-c4ccsc4)cc(=O)c3c2)cc1F	17.8	-12.1	-7.4	66.1*	/	30.6*
CN(Cc1ccccc1)C(=O)OCc1cn(Cc2ccccc2F)nn1	/	/	/	-6.1	/	/
COc1cc2[nH]c(=O)c(C(=O)NCc3ccc(F)cc3)c(O)c2cc1OC	-6.2	-17.4	0.8	25.2*	/	18.8*
CC(=O)CSc1nc2cc3c(cc2cc1C#N)OCCO3	-4.4	-131.2	-6.7	20.2*	-0.2	19.7*
O=C(CSc1nnc(-c2ccccc2NC(=O)c2ccccc2)o1)OC1CCCCC1	-0.2	9.5	-1.6	108.4*	0.6	16.7
Cc1ccc(-c2nnc(SCC(=O)Nc3ccc(S(=O)(=O)N4CCCCCC4)cc3)o2)cc1	-2.9	-9.4	1.8	-0.3	-1.7	/
COc1ccc(-c2nc3c(c(=O)[nH]c(=O)n3Cc3ccccc3)n2C)cc1	-9.3	-0.1	0.5	43.4*	5.2	0.3
O=c1[nH]c(=O)n(CCc2ccc(F)cc2)c(O)c1C=NCc1ccc2c(c1)OCO2	0.1	5.4	-2.0	21.0*	0.7	26.3*
CCC(c1nnnn1-c1ccc2c(c1)OCCO2)N1CCN(c2ncccc2C(F)(F)F)CC1 (stereo not drawn)	/	12.5	-0.2	-9.2	/	/
Cc1ccc(OCCC(=O)OCC(=O)NC(=O)NCc2ccccc2)cc1	5.0	-18.5	0.1	17.5*	-0.4	-1.7
CCOc1ccc(NC(=O)CCSc2ccc3ccccc3n2)cc1	-1.1	-13.7	-1.2	81.6*	3.2	45.9*	RORg counter=>40
Cc1ccccc1Cn1cc(NC(=O)CSc2nc3c(c(C(F)(F)F)n2)CCc2ccccc2-3)cn1	-0.4	-6.7	1.8	19.4*	0.2	9.0
CCCn1c(NC(=O)c2ccc(Br)cc2)nc2ccccc21	5.1	-46.1	-1.0	31.7*	2.5	22.5*
Cc1ccc(C)c(Nc2nc3c(S(=O)(=O)c4ccccc4)nnn3c3ccccc23)c1	4.5	-2.0	1.2	63.3*	-1.3	32.8*	RORg counter=>40
O=c1c2cc(Br)ccc2[nH]c(=S)n1Cc1ccccn1	8.2	8.5	-4.3	1.4	2.0	/
CC(C)(C)C(=O)O/N=C(\N)COc1cccc(Cl)c1	-12.3	0.4	-3.6	9.1	1.7	/
Cn1c(/C(C#N)=C(\O)c2ccc(Br)s2)nc2ccccc21	-3.2	-20.4	-56.3	39.5*	-3.8	7.7
Cc1cc(C)n(-c2cc(N3CCOCC3)nc(-c3ccccc3)n2)n1	21.1	-13.2	2.7	18.3*	-9.2	24.4*
O=C(CNc1cc(S(=O)(=O)N2CCOCC2)ccc1N1CCCC1)N1CCc2ccccc21	4.8	7.8	0.8	3.6	3.4	/
CCOC(=O)CSc1nc(-c2ccc3c(c2)OCO3)ccc1C#N	-4.7	-59.2	1.6	19.6*	-0.2	17.4*
CC1=C(C(=O)OC2CCCCCCC2)C(c2cc3c(cc2Br)OCO3)CC(=O)N1 (stereo not drawn)	17.6	14.4	1.2	22.8*	-2.6	29.6*
COc1ccc(-c2cc(C(=O)Nc3cccnc3Cl)no2)cc1OC	-9.4	0.5	-0.3	38.8*	2.2	35.3*	RORg counter=>40
Cc1ccc2cc(C#N)c(SCC(=O)NCc3ccco3)nc2c1	6.8	-11.8	0.1	6.0	7.2	/
CCOc1ccccc1C1NC(=O)NC(C)=C1C(=O)OC1CCCCC1 (stereo not drawn)	-14.8	-0.3	-0.8	1.9	1.8	/
Cc1nn(Cc2ccc(Cl)cc2)c(C)c1NC(=O)CSc1nc2c(c(C(F)(F)F)n1)CCc1ccccc1-2	1.1	-25.6	0.3	32.4*	0.0	25.1*
SMILES	VLA-4 inh	NR2E3 ag-1	PG9 Ab binder	Rev-erbA mod	NR2E3 ag-2	NR1D1 mod conf	others
NCCCC[C@H](N)C(=O)O	/	/	/	-0.8	/	/
COc1ccc2c(-c3ccccc3)cc(=S)[nH]c2c1	10.0	-18.0	0.5	-0.8	3.4	/
Cc1cccn2c(=O)c3cc(C(=O)N4COCC4(C)C)n(Cc4ccccc4)c3nc12	0.0	-31.7	-0.2	31.2*	-1.6	13.3
O=C(CNC(=O)c1ccccc1Cl)NCCc1cccs1	10.2	-9.7	3.8	-3.7	/	/
CCN(CC)C(=O)c1ccc2c(=O)n(Cc3cccc(Br)c3)c(=S)[nH]c2c1	-0.2	/	2.6	33.3*	0.3	13.1
CCC[C@H]1[C@@H](NS(=O)(=O)c2ccccc2[N+](=O)[O-])CC[C@@]23CCCN2C(=O)CCC[C@@H]13	/	/	/	2.5	/	/
O=C(O)c1cc(O)c2c(c1)[C@@H]([C@H]1c3cc(C(=O)O)cc(O)c3C(=O)c3c(O[C@H]4O[C@H](CO)[C@@H](O)[C@H](O)[C@H]4O)cccc31)c1cccc(O[C@H]3O[C@H](CO)[C@@H](O)[C@H](O)[C@H]3O)c1C2=O	/	/	/	-36.3	/	/
COc1ccc(CNC(=O)C2CCC(CNS(=O)(=O)c3cccc4nsnc34)CC2)cc1 (stereo not drawn)	7.4	-26.0	0.6	72.1*	4.0	51.8*	RORg counter=>40
O=C(CSc1nc2ccccc2c(=O)n1-c1ccccc1F)NC1CCS(=O)(=O)C1 (stereo not drawn)	-6.8	-5.2	1.5	-5.0	1.4	/
CCC(c1ccc(O)cc1)C(CC)c1ccc(O)cc1 (stereo not drawn)	9.2	3.6	0.1	33.9*!	-0.2	40.8*	RORg counter=>40
CN(C)S(=O)(=O)c1ccc(C(=O)OCC(=O)c2csc(N3CCCCC3)n2)cc1	13.3	-24.8	-1.1	23.7*	2.9	10.6
COC(=O)C1=C(C)N(C)C(=NCc2ccccc2C(F)(F)F)NC1c1ccc(Cl)cc1 (stereo not drawn)	/	/	0.3	-3.1	/	/
COc1ccc(-n2nc(C(=O)NCC(=O)Nc3cccc(Cl)c3)c3ccccc3c2=O)cc1	15.2	18.8	1.1	81.7*	1.0	39.3*	RORg counter=>40
CCOC(=O)c1c(-c2cccs2)csc1NC(=O)c1ccco1	-9.3	-42.0	-2.4	35.8*	0.7	10.9
CC(C)=CC(=O)O[C@@H]1Cc2c(ccc3ccc(=O)oc23)OC1(C)C	18.4	-25.6	-0.4	25.7*	/	22.7*
COC(=O)c1ccc2c(=O)[nH]c(COC(=O)CCC(=O)c3ccc(Cl)cc3)nc2c1	2.2	-19.8	5.7	19.9*	5.0	5.9
CN(C)/C=N/C1=C(C#N)C(c2cccs2)c2ccc3ccccc3c2O1 (stereo not drawn)	/	-137.2	-1.2	172.8*	/	117.2*	RORg counter=>40
Cc1ccc(-c2nnc(SCC(=O)Nc3ccc(-c4nc5ccc(C)cc5s4)cc3)n2Cc2ccco2)cc1	/	/	/	-0.9	/	/
